From ChEMBL document CHEMBL4715759, “Synthesis, biological evaluation and molecular modeling study of thiadiazolo[3,2-a][1,3]diazepine analogues of HIE-124 as a new class of short acting hypnotics” (Eur J Med Chem, 2016) come the findings set out here.

Data set [1] deals with Mus musculus. As to the kind of experiment: Hypnotic activity in mouse assessed as onset of sleep time at 0.8 mmol/Kg, ip by righting reflex. The class given is functional. In a few lines: (§1)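 Mice were first checked for an intact righting reflex. Single i.p. doses of 0.2–2 mmol/kg were given in DMSO (up to 1 ml/kg), or as a 0.25% aqueous carboxymethylcellulose suspension (up to 10 ml/kg) for larger doses, with vehicle controls. Each mouse was placed under a 30-cm glass funnel and monitored visually and by video. Onset of sleep was timed. Duration ended at regain of the righting reflex 3 times within 1 min. Minimal effective dose recorded; n=6.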

Data set [2] in a line: Therapeutic Index, ratio of LD50 of Toxicity in iv dosed mouse to minimum effective hypnotic dose in mouse. As to conditions: in vivo, read-out: TI. The class given is organism-based.
In data set [3] the test system is Mus musculus. The data set can be described thus: Hypnotic activity in mouse assessed as duration of sleep time at 0.8 mmol/Kg, ip by righting reflex. The data set is classed as functional. In short, it runs like this: as §1
In data set [4] the test system is Mus musculus. The data set can be described thus: Hypnotic activity in mouse assessed as onset of sleep time at 0.2 mmol/Kg, ip by righting reflex. The class given is functional. In a few lines: (§2)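 Mice screened for intact righting reflex, then dosed i.p. (0.2–2 mmol/kg range; DMSO up to 1 ml/kg, or larger doses suspended in 0.25% aqueous Na-CMC up to 10 ml/kg). Each mouse was held under a 30-cm glass funnel and monitored visually and by video. Onset was recorded at loss of righting reflex. Sleep ended when the reflex was regained 3 times within one minute. n=6.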

Data set [5] relates to Mus musculus. As to the kind of experiment: Hypnotic activity in mouse assessed as duration of sleep time at 0.2 mmol/Kg, ip by righting reflex. The class given is functional. In a few lines: as §2
Data set [6] relates to Mus musculus. The data set can be described thus: Hypnotic activity in mouse assessed as duration of sleep time at 1 mmol/Kg, ip by righting reflex. The data set is classed as functional. In short, it runs like this: as §1
Data set [7] concerns Mus musculus. As to the kind of experiment: Hypnotic activity in mouse assessed as onset of sleep time at 1 mmol/Kg, ip by righting reflex. The class given is functional. In a few lines: as §1
Data set [8] has as its system Mus musculus. As to the kind of experiment: Hypnotic activity in mouse assessed as onset of sleep time at 1.6 mmol/Kg, ip by righting reflex. The data set is classed as functional. In short, it runs like this:
as §1

Data set [9] concerns Mus musculus. The data set can be described thus: Hypnotic activity in mouse assessed as duration of sleep time at 1.6 mmol/Kg, ip by righting reflex. The data set is classed as functional, organism-based. In a few lines:
as §1

Data set [10] relates to Mus musculus. As to the kind of experiment: Hypnotic activity in mouse assessed as onset of sleep time at 0.4 mmol/Kg, ip by righting reflex. The data set is classed as functional. In short, it runs like this:
as §1

In data set [11] the test system is Mus musculus. As to the kind of experiment: Hypnotic activity in mouse assessed as onset of sleep time at 0.03 mmol/Kg, ip in presence of 0.06 mmole/kg thiopenetal by righting reflex. The class given is functional. In a few lines:
(§3)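 Mice received a test compound (0.03–0.06 mmol/kg) together with thiopental sodium (0.06 mmol/kg), both i.p. Vehicle was DMSO (up to 1 ml/kg), or 0.25% aqueous sodium carboxymethylcellulose suspension for larger doses (up to 10 ml/kg). Each mouse was kept under a 30-cm glass funnel and watched visually and on video. Sleep onset was timed. Duration ended when the righting reflex was regained 3 times within one minute. n=6.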

For data set [12], the system named is Mus musculus. The data set can be described thus: Hypnotic activity in mouse assessed as duration of sleep time at 0.4 mmol/Kg, ip by righting reflex. The data set is classed as functional. In short, it runs like this: as §1
For data set [13], the system named is Mus musculus. The data set can be described thus: Hypnotic activity in mouse assessed as duration of sleep time at 0.03 mmol/Kg, ip in presence of 0.06 mmole/kg thiopenetal by righting reflex. The class given is functional. In a few lines:
as §3

Data set [14] relates to Mus musculus. As to the kind of experiment: Hypnotic activity in mouse assessed as onset of sleep time at 0.06 mmol/Kg, ip in presence of 0.06 mmole/kg thiopenetal by righting reflex. The data set is classed as functional. In a few lines: as §3
For data set [15], the system named is Mus musculus. The data set can be described thus: Hypnotic activity in mouse assessed as duration of sleep time at 0.06 mmol/Kg, ip in presence of 0.06 mmole/kg thiopenetal by righting reflex. The class given is functional. In short, it runs like this: as §3
In data set [16] the test system is Mus musculus. The data set can be described thus: Hypnotic activity in mouse assessed as onset of sleep time at 0.05 mmol/Kg, ip in presence of 0.06 mmole/kg thiopenetal by righting reflex. The class given is functional. In short, it runs like this:
as §3

Data set [17] relates to Mus musculus. The data set can be described thus: Hypnotic activity in mouse assessed as duration of sleep time at 0.05 mmol/Kg, ip in presence of 0.06 mmole/kg thiopenetal by righting reflex. The class given is functional. In a few lines:
as §3

Molecules are shown by their SMILES. Activity calls are given as the source filed them. No cut-off for these calls is given here.

On to `O=C1CCCN2N=C(C(F)(F)F)SC2=N1`, for which the Time in data set [1] and in [3] was 14 min each time. Moreover, the selectivity ratio in data set [2] was 3.32.

On to `CCCC(C)C1(CC)C(=O)[N-]C(=S)NC1=O.[Na+]` (centres undefined) [THIOPENTAL SODIUM], for which the Time in [4] was found to be 2 min; in [5] it was 45 min. For the same molecule, in data set [2], the selectivity ratio is 6.1.

On to `CC1=NN2CCCC(=O)N=C2S1`, for which the Time in [6] is recorded as 6 min; in data set [7] it was 25 min. In addition, the selectivity ratio in [2] was 3.55.

`Cc1ccc(C2=NN3CCCC(=O)N=C3S2)cc1`: in data set [8], the Time came to 20 min. The selectivity ratio in data set [2] came out at 1.25. In addition, the result in data set [9] was inactive.

For `O=C1CCCN2N=C(c3ccc(Br)cc3)SC2=N1`, the Time in data set [10] was 43.4 min; in data set [11] it was 3.1 min; in data set [13], 75 min. Besides, the outcome in data set [12] was inactive. Besides, in data set [2], the selectivity ratio was 1.5.

In the case of `O=C1CCCN2N=C(c3ccccc3)SC2=N1`, the Time in [14] is 7.5 min; in data set [10], 6.4 min; in [12] it was 94.8 min; in data set [15] it was 62.5 min; in data set [16], 15 min; in data set [17], 5 min. Further, the selectivity ratio in [2] came out at 6.62.
